Source: publication PMC3899454 (Clinical Drug Investigation, 2013)

Experiments:
[1] = cited from earlier work
[2] = Safety and tolerability after a single dose; assay type: in vivo, human; settings: 24 subjects
Method in brief: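 Single 0.4 U/kg s.c. thigh dose given at 0800–1000 h. Safety assessed by adverse events (severity and relationship graded by investigator), physical examination, vital signs, ECG, biochemistry, hematology, urinalysis and hypoglycemia. Confirmed hypoglycemia: plasma glucose <3.1 mmol/L or ADA 'severe'. Treatment-emergent: onset from dosing to 7 days post-dose. Blood glucose sampled to 120 h.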

[3] = compared with insulin glargine; cited from earlier work

For insulin detemir, the “Pharmacokinetics in subjects with renal or hepatic impairment” value [1] is given as “no clinically relevant difference in pharmacokinetics”.
In the case of insulin lispro, the “Effect of hepatic dysfunction on glucodynamic response” value [1] is listed as “did not appear to affect the glucodynamic response”.
For insulin degludec, the “Adverse events (other than hypoglycemia) or medical events of special interest” value ([2]; single s.c. dose 0.4 U/kg) was “No adverse events”, the Injection-site reactions ([2]; single s.c. dose 0.4 U/kg into the thigh) was “No injection-site reactions were reported” and the Severe hypoglycemic episodes ([2]; single s.c. dose 0.4 U/kg, ADA definition of severe) was “none of these episodes were categorized as severe”. The “Variability of glucose-lowering effect” value [3] was “four times less variable glucose-lowering effect” and the “Pharmacokinetic properties in subjects with renal impairment” value ([1]; varying degrees of impaired renal function) was “pharmacokinetic properties were also preserved in subjects with renal impairment”.
For insulin aspart, the “Impact of hepatic impairment and renal impairment on pharmacokinetics” value ([1]; single-dose pharmacokinetic studies) is given as “no significant impact”.
